# Measured values taken from ChEMBL document CHEMBL1255487, “Preclinical evaluation of the antifolate QN254, 5-chloro- N'6'-(2,5-dimethoxy-benzyl)-quinazoline-2,4,6-triamine, as an antimalarial drug candidate” (Antimicrob Agents Chemother, 2010).
# Tests used:
# Plasmodium berghei [1] = assay: Antimalarial activity against Plasmodium berghei ANKA infected in NMRI mice (Mus musculus) assessed as cure rate at 3 times 100 mg/kg, perorally measured on […]; assay type: functional; conditions: route oral
# How it was run: (§1)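 Female NMRI mice (20–22 g), 5 per group, infected intravenously with 0.2 ml of 1 × 10^8 parasitized erythrocytes/ml from a fresh donor mouse. Compound suspended in 0.5% carboxymethyl cellulose and given orally. Survival followed to day 30 post-infection; an animal was scored cured if it survived to day 30 without parasites.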
# [2] = Cmax in CD-1 mouse at 25 mg/kg, po; assay type: ADME, organism-based; set-up: dose 25 mg/kg, route oral; conditions: in vivo
# How it was run: (§2)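 Mice dosed with 25 mg/kg p.o. as a 2.5 mg/ml suspension in 0.5% CMC, or with 5 mg/kg i.v. at 1 mg/ml in 10% NMP, 30% PEG 400 and 60% of 10% vitamin E-TPGS. Blood sampled at several time points. Plasma extracted with acidified acetonitrile (8:1) and quantified by LC-MS, LLOQ 12 ng/ml.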
# Plasmodium berghei [3] = assay: Antimalarial activity against Plasmodium berghei ANKA infected in NMRI mice (Mus musculus) assessed as mean survival time at 3 times 30 mg/kg, perorally; assay type: functional; conditions: route oral
# How it was run: (§3)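 Infection: 5 female NMRI mice (20–22 g) per group, inoculated intravenously with 0.2 ml of donor blood at 1 × 10^8 parasitized erythrocytes/ml. Oral administration in 0.5% carboxymethyl cellulose. Survival time recorded up to 30 days after infection and averaged per group.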
# Plasmodium berghei [4] = assay: Antimalarial activity against Plasmodium berghei ANKA infected in NMRI mice (Mus musculus) assessed as survival rate at 60 mg/kg, perorally administered as single dose; assay type: functional; conditions: route oral; how it was run: as §3
# [5] = Binding affinity to recombinant Plasmodium falciparum V1/S DHFR S108N, N51I, C59R, I164L mutant by competitive binding assay; set-up: species or system V1S
# Plasmodium berghei [6] = assay: Antimalarial activity against Plasmodium berghei ANKA infected in NMRI mice (Mus musculus) assessed as reduction in parasitemia at 3 times 60 mg/kg, perorally measured on day 3 postinfection; assay type: functional; set-up: scale not given: the % may be the effect or the level left; conditions: route oral
# How it was run: (§4)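 P. berghei ANKA given intravenously to groups of 5 female NMRI mice (20–22 g): 0.2 ml of 1 × 10^8 parasitized erythrocytes/ml from a donor mouse. Oral dosing in 0.5% carboxymethyl cellulose. Parasitemia counted by microscopy. Activity is the control-minus-treated parasitemia difference, expressed as percent of untreated controls.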
# Plasmodium berghei [7] = assay: Antimalarial activity against Plasmodium berghei ANKA infected in NMRI mice (Mus musculus) assessed as reduction in parasitemia at 60 mg/kg, perorally administered as single dose measured on day 3 postinfection; assay type: functional; set-up: scale not given: the % may be the effect or the level left; conditions: route oral; how it was run: as §4
# [8] = Half life in CD-1 mouse at 25 mg/kg, po; assay type: ADME, organism-based; set-up: dose 25 mg/kg, route oral; conditions: in vivo; how it was run: as §2
# Rattus norvegicus = assay: Toxicity in Wistar rat assessed as occurrence of bone marrow degeneration at => 50 mg/kg, po after 2 weeks; assay type: organism-based; set-up: dose 50 mg/kg, route oral; conditions: in vivo, 336 h
# How it was run: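 Male Wistar rats, about 10 weeks old (254–292 g), 5 per group, gavaged daily with 50, 150 or 500 mg/kg/day. Vehicle was 10% of 1% aqueous Solutol HS15 plus 90% of 0.5% aqueous methylcellulose; exploratory 2-week design. Clinical observations, body weight, food intake, hematology, clinical chemistry and gross pathology recorded. Histopathology covered gross lesions and selected organs in the control and low-dose groups.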
# Plasmodium falciparum [9] = assay: Antimalarial activity against pyrimethamine-resistant Plasmodium falciparum clinical isolate harboring S108N, C59R mutation in DHFR assessed as decrease in parasitaemia; assay type: functional, organism-based
# How it was run: (§5)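 P. falciparum grown in RPMI 1640 with 10% (v/v) human serum, 25 mM bicarbonate, 2 mM glutamine, 25 mM HEPES, 5 nM para-aminobenzoic acid and 23 nM folic acid. Parasites exposed to a concentration series. Read-out is [3H]hypoxanthine incorporation into nucleic acid. IC50 taken from non-linear regression of the dose–response curve.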
# [10] = Tmax in CD-1 mouse at 25 mg/kg, po; assay type: ADME, organism-based; set-up: dose 25 mg/kg, route oral; conditions: in vivo; how it was run: as §2
# [11] = Binding affinity to wild type Plasmodium falciparum DHFR by competitive binding assay
# Plasmodium berghei [12] = assay: Antimalarial activity against Plasmodium berghei ANKA infected in NMRI mice (Mus musculus) assessed as reduction in parasitemia at 15 mg/kg, perorally administered as single dose measured on day 3 postinfection; assay type: functional; set-up: scale not given: the % may be the effect or the level left; conditions: route oral; how it was run: as §4
# [13] = Half life in Wistar rat at 25 mg/kg, po; assay type: ADME, organism-based; set-up: dose 25 mg/kg, route oral; conditions: in vivo
# How it was run: (§6)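 Rats dosed with 25 mg/kg p.o. as a 2.5 mg/ml suspension in 0.5% CMC, or with 5 mg/kg i.v. at 1 mg/ml in 10% NMP, 30% PEG 400 and 60% of 10% vitamin E-TPGS. Plasma sampled over time, extracted with acidified acetonitrile (8:1) and quantified by LC-MS, LLOQ 12 ng/ml.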
# Plasmodium berghei [14] = assay: Antimalarial activity against Plasmodium berghei ANKA infected in NMRI mice (Mus musculus) assessed as survival rate at 10 mg/kg, perorally administered as single dose; assay type: functional; conditions: route oral; how it was run: as §3
# Plasmodium falciparum [15] = assay: Antimalarial activity against pyrimethamine-resistant Plasmodium falciparum V1/S harboring S108N, N51I, C59R, I164L mutation in DHFR assessed as decrease in parasitaemia; assay type: functional, organism-based; conditions: V1S
# [16] = Volume of distribution in Wistar rat at 5 mg/kg, iv; assay type: ADME, organism-based; set-up: dose 5 mg/kg, route intravenous; conditions: in vivo; how it was run: as §6
# Plasmodium falciparum [17] = assay: Antimalarial activity against pyrimethamine-resistant Plasmodium falciparum clinical isolate harboring S108N, N51I, C59R mutation in DHFR assessed as decrease in parasitaemia; assay type: functional, organism-based; how it was run: as §5
# Plasmodium berghei [18] = assay: Antimalarial activity against Plasmodium berghei ANKA infected in NMRI mice (Mus musculus) assessed as cure rate at 30 mg/kg, perorally administered as single dose […]; assay type: functional; conditions: route oral; how it was run: as §1
# Plasmodium berghei [19] = assay: Antimalarial activity against Plasmodium berghei ANKA infected in NMRI mice (Mus musculus) assessed as cure rate at 15 mg/kg, perorally administered as single dose measured on day 3 postinfection; assay type: functional; conditions: route oral; how it was run: as §1
# [20] = Cmax in Wistar rat at 25 mg/kg, po; assay type: ADME, organism-based; set-up: dose 25 mg/kg, route oral; conditions: in vivo; how it was run: as §6
# [21] = Half life in CD-1 mouse at 5 mg/kg, iv; assay type: ADME, organism-based; set-up: dose 5 mg/kg, route intravenous; conditions: in vivo; how it was run: as §2
# Plasmodium berghei [22] = assay: Antimalarial activity against Plasmodium berghei ANKA infected in perorally dosed NMRI mice (Mus musculus) assessed as reduction in parasitemia administered as single dose measured on day 3 postinfection; assay type: functional; conditions: po, 72 h
# Mus musculus = assay: Toxicity in NMRI mice (Mus musculus) infected with Plasmodium berghei ANKA at 60 mg/kg, perorally administered as single dose measured up to 30 days postinfection; assay type: organism-based; set-up: dose 60 mg/kg, route oral; conditions: in vivo, po, 720 h
# Plasmodium berghei [23] = assay: Antimalarial activity against Plasmodium berghei ANKA infected in NMRI mice (Mus musculus) assessed as reduction in parasitemia at 100 mg/kg, perorally administered as single dose measured on day 3 postinfection; assay type: functional; set-up: scale not given: the % may be the effect or the level left; conditions: route oral; how it was run: as §4
# [24] = Tmax in Wistar rat at 25 mg/kg, po; assay type: ADME, organism-based; set-up: dose 25 mg/kg, route oral; conditions: in vivo; how it was run: as §6
# Plasmodium berghei [25] = assay: Antimalarial activity against Plasmodium berghei ANKA infected in NMRI mice (Mus musculus) assessed as reduction in parasitemia at 10 mg/kg, perorally administered as single dose measured on day 3 postinfection; assay type: functional; set-up: scale not given: the % may be the effect or the level left; conditions: route oral; how it was run: as §4
# Plasmodium berghei [26] = assay: Antimalarial activity against Plasmodium berghei ANKA infected in NMRI mice (Mus musculus) assessed as reduction in parasitemia at 30 mg/kg, perorally administered as single dose measured on day 3 postinfection; assay type: functional; set-up: scale not given: the % may be the effect or the level left; conditions: route oral; how it was run: as §4
compound,measurement,setting,value
COc1ccc(OC)c(CNc2ccc3nc(N)nc(N)c3c2Cl)c1,Activity,Plasmodium berghei [1],20%
same,Cmax,[2],5.1 µM
same,Survival,Plasmodium berghei [3],28.4 days
same,Survival,Plasmodium berghei [4],12 days
same,Ki,[5],0.58 nM
same,Activity,Plasmodium berghei [6],>99.99%
same,Activity,Plasmodium berghei [7],>99.99%
same,half-life,[8],4.84 h
same,Activity,Rattus norvegicus,Toxic
same,IC50,Plasmodium falciparum [9],4.48 nM
same,Tmax,[10],4 h
same,Ki,[11],0.39 nM
same,Activity,Plasmodium berghei [12],73%
same,half-life,[13],9.3 h
same,Survival,Plasmodium berghei [14],6 days
same,IC50,Plasmodium falciparum [15],7.61 nM
same,Vd,[16],4.7 L/kg
same,IC50,Plasmodium falciparum [17],11.7 nM
same,Activity,Plasmodium berghei [18],0%
same,Activity,Plasmodium berghei [19],0%
same,Cmax,[20],2.8 µM
same,half-life,[21],0.8 h
same,ED50,Plasmodium berghei [22],7.2 mg/kg
same,ED90,Plasmodium berghei [22],12.4 mg/kg
same,Activity,Mus musculus,0%
same,Activity,Plasmodium berghei [23],>99.99%
same,Tmax,[24],4 h
same,Activity,Plasmodium berghei [25],59%
same,Activity,Plasmodium berghei [26],>99.99%
